Source: ChEMBL document CHEMBL1144847, “Novel uracil-based 2-aminoanilide and 2-aminoanilide-like derivatives: histone deacetylase inhibition and in-cell activities” (Bioorg Med Chem Lett, 2008)
Calls of active or inactive are those of the source. No cut-off for these calls is given here.

Assays:
U-937 [1] = test: Induction of apoptosis in human U937 cells; format: functional, cell-based
Method in brief: (§1)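 U937 cells exposed at 5 µM for 30 h; apoptosis quantified by Annexin V/propidium iodide double staining, expressed as percent apoptotic cells; SAHA and MS-275 at 5 µM as references.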

U-937 [2] = test: Induction of alpha tubulin hyperacetylation in human U937 cells; format: functional, cell-based
Method in brief: (§2)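 U937 cells exposed at 5 µM for 24 h; acetylation of histone H3 and α-tubulin assessed as markers of class I HDAC and HDAC6 inhibition, respectively.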

U-937 [3] = test: Induction of granulocytic differentiation in human U937 cells assessed as CD11c expression at 5 uM after 30 hrs; format: functional
Method in brief: (§3)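 U937 cells stimulated 30 h at 5 µM; granulocytic differentiation measured as CD11c expression, reported as percent CD11c-positive/PI-negative cells; SAHA and MS-275 at 5 µM as references.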

U-937 [4] = test: Induction of histone H4 hyperacetylation in human U937 cells; format: functional, cell-based
U-937 [5] = test: Induction of granulocytic differentiation in human U937 cells; format: functional, cell-based; method in brief: as §3
U-937 [6] = test: Induction of apoptosis in human U937 cells at 5 uM after 30 hrs; format: functional; method in brief: as §1
U-937 [7] = test: Induction of p21 expression in human U937 cells at 5 uM after 24 hrs; format: functional, cell-based
Method in brief: (§4)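 U937 cells exposed at 5 µM for 24 h; induction of p21WAF1/CIP1 assessed alongside histone H3 and α-tubulin acetylation.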

U-937 [8] = test: Induction of alpha tubulin hyperacetylation in human U937 cells at 5 uM; format: functional, cell-based; method in brief: as §2
U-937 [9] = test: Induction of histone H3 hyperacetylation in human U937 cells at 5 uM; format: functional, cell-based; method in brief: as §2
U-937 [10] = test: Induction of histone H4 hyperacetylation in human U937 cells at 5 uM; format: functional, cell-based
U-937 [11] = test: Induction of p21 expression in human U937 cells; format: functional, cell-based; method in brief: as §4
Histone deacetylase 4 = Histone deacetylase 4 (Homo sapiens, UniProt P56524); test: Inhibition of human HDAC4 in U937 cells by immunoprecipitation assay; format: cell-based, U-937
Sequence of Histone deacetylase 4 (P56524 whole entry): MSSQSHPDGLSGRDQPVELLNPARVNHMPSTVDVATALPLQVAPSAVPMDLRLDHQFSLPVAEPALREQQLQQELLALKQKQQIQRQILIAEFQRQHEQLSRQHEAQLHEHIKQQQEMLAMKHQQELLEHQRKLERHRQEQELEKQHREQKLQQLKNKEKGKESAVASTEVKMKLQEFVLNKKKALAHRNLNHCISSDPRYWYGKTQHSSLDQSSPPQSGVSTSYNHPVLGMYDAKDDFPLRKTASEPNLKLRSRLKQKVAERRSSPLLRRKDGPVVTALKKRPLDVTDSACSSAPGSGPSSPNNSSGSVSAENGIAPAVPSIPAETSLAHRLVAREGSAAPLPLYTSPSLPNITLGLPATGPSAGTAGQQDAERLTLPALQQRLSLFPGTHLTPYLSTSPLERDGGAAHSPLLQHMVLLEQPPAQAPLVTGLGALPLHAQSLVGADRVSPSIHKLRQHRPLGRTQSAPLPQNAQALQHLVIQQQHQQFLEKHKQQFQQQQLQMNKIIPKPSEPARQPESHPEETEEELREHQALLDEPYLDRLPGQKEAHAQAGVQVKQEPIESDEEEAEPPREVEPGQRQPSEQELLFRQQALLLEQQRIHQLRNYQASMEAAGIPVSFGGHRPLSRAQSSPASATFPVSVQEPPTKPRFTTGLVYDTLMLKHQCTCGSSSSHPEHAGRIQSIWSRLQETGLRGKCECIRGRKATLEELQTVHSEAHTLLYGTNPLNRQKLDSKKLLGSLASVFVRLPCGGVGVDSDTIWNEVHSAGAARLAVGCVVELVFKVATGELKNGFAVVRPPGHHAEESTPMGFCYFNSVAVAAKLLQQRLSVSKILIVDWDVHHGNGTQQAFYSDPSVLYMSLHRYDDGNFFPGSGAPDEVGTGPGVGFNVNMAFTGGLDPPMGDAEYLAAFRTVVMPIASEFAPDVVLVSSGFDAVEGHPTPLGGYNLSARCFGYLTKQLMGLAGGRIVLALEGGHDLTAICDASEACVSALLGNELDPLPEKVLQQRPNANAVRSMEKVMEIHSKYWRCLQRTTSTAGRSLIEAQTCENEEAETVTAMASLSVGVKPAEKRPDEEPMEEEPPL

U-937 [12] = test: Cell cycle arrest in human U937 cells assessed as accumulation at G2 phase at 5 uM after 30 hrs; format: functional, cell-based
Method in brief: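 U937 human leukemia cells exposed to compound at 5 µM for 30 h; cell-cycle distribution analysed, arrest read as accumulation in S or G2 phase; SAHA and MS-275 at 5 µM as reference drugs.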

Histone deacetylase 1 = Histone deacetylase 1 (Homo sapiens, UniProt Q13547); test: Inhibition of human HDAC1 in U937 cells by immunoprecipitation assay; format: cell-based, U-937
Sequence of Histone deacetylase 1 (Q13547 whole entry): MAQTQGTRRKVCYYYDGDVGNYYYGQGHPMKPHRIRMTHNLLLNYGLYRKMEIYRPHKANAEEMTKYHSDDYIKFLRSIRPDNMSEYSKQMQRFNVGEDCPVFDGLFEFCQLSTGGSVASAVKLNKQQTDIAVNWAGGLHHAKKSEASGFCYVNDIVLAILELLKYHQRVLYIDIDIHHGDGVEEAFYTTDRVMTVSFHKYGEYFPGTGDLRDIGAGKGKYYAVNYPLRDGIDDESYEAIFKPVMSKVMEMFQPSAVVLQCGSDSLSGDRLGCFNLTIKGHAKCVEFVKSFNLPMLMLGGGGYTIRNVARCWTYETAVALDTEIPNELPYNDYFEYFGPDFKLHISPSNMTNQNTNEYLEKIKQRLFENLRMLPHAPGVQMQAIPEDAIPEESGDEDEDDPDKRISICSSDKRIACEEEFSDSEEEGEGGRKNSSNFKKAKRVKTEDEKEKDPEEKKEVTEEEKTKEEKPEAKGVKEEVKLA

## Nc1ccccc1NC(=O)c1ccc(CNC(=O)OCc2cccnc2)cc1 [ENTINOSTAT]
U-937 [1]
  Activity: inactive
U-937 [2]
  Activity: inactive
U-937 [3]
  Activity: 30.8%
U-937 [4]
  Activity: Active
U-937 [5]
  Activity: Active
U-937 [6]
  Activity: 3.5%

## Nc1cccc2cccc(NC(=O)CCCCSc3nc(-c4ccccc4)cc(=O)[nH]3)c12
U-937 [3]
  Activity: 30.3%
U-937 [7]
  Activity: Active

## Nc1ccccc1NC(=O)CCCCCC(=O)Nc1ccccc1
U-937 [3]
  Activity: 18.3%
U-937 [8]
  Activity: inactive
U-937 [9]
  Activity: Active
U-937 [10]
  Activity: Active

## Nc1ccccc1NC(=O)CCCCCc1nc(-c2ccccc2)cc(=O)[nH]1
U-937 [6]
  Activity: 4.8%
U-937 [7]
  Activity: Active

## Nc1ccccc1NC(=O)CCCCSc1nc(-c2ccccc2)cc(=O)[nH]1
U-937 [7]
  Activity: Active

## O=C(CCCCCCC(=O)Nc1ccccc1)NO [VORINOSTAT]
U-937 [1]
  Activity: Active
U-937 [2]
  Activity: Active
U-937 [3]
  Activity: 21.5%
U-937 [11]
  Activity: Active
U-937 [4]
  Activity: Active
U-937 [5]
  Activity: Active
U-937 [6]
  Activity: 16.8%

## Nc1cccc2cccc(NC(=O)CCCCCc3nc(-c4ccc(-c5ccccc5)cc4)cc(=O)[nH]3)c12
U-937 [3]
  Activity: 67.6%

## Nc1ccccc1NC(=O)c1ccc(CSc2nc(-c3ccccc3)cc(=O)[nH]2)cc1
Histone deacetylase 4
  IC50: 125 µM
U-937 [3]
  Activity: 47.6%
U-937 [12]
  Activity: Active
Histone deacetylase 1
  IC50: 0.2 µM
U-937 [7]
  Activity: Active

## O=C(CCCCCC(=O)Nc1ccccc1O)Nc1ccccc1
U-937 [3]
  Activity: 36.6%

## Nc1ccccc1NC(=O)CCCCCc1nc(-c2ccc(-c3ccccc3)cc2)cc(=O)[nH]1
U-937 [3]
  Activity: 45.9%
U-937 [7]
  Activity: Active
